By MIC50 is commonly meant the lowest concentration that inhibits either 50% of growth or 50% of the strains tested, depending on the study. The low end stands for higher susceptibility, the high end for lower susceptibility. In general, MIC90 refers to the lowest concentration that inhibits either 90% of growth or 90% of the strains tested, depending on the study. Read a high MIC90 as lower susceptibility. One may read the MIC as the smallest concentration in the dilution series that meets the test's criterion for growth inhibition.

Data on 4 compounds can be found in ChEMBL document CHEMBL1275451, “In vitro susceptibilities of invasive isolates of Candida species: rapid increase in rates of fluconazole susceptible-dose dependent Candida glabrata isolates” (2008).

Format in all cases: functional
Assay [1] deals with Candida tropicalis. Briefly: Antifungal activity against Candida tropicalis after 48 hrs by CLSI method. The method, boiled down:
(§1)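 Broth microdilution MICs were run on invasive clinical Candida isolates under CLSI M27-A2, with incubation at 35°C for 48 h before reading. Control strains were C. parapsilosis ATCC 22019 and C. krusei ATCC 6258. MICs were interpreted under the same guideline to place isolates as susceptible, susceptible-dose dependent or resistant, reported as percentage of isolates per category, with MIC range, MIC50 and MIC90.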

For assay [2], the system named is Candida parapsilosis. Put plainly: Antifungal activity against Candida parapsilosis after 48 hrs by CLSI method. The note with it: Lodderomyces parapsilosis. The method, boiled down: as §1
The subject of assay [3] is Pichia kudriavzevii. Briefly: Antifungal activity against Candida krusei after 48 hrs by CLSI method. The method, boiled down: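 Broth microdilution MICs were run on invasive clinical Candida isolates under CLSI M27-A2, with incubation at 35°C for 48 h before reading. MICs were interpreted under the same guideline to place isolates as susceptible, susceptible-dose dependent or resistant, reported as percentage of isolates per category, with MIC range, MIC50 and MIC90.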

The subject of assay [4] is Candida albicans. Briefly: Antifungal activity against Candida albicans after 48 hrs by CLSI method.
In assay [5] the test system is Clavispora lusitaniae. Put plainly: Antifungal activity against Candida lusitaniae after 48 hrs by CLSI method.
Assay [6] has as its system Meyerozyma guilliermondii. Put plainly: Antifungal activity against Candida guilliermondii after 48 hrs by CLSI method.
The test system of assay [7] is Nakaseomyces glabratus. Put plainly: Antifungal activity against Candida glabrata after 48 hrs by CLSI method.
Assay [8] has as its system Nakaseomyces glabratus. Put plainly: Antifungal activity against Candida glabrata assessed as susceptible isolates after 48 hrs by CLSI method. The method, boiled down: as §1
Assay [9] deals with Candida albicans. Briefly: Antifungal activity against Candida albicans assessed as susceptible isolates after 48 hrs by CLSI method. The gist of the method:
as §1

The subject of assay [10] is Clavispora lusitaniae. Briefly: Antifungal activity against Candida lusitaniae assessed as susceptible isolates after 48 hrs by CLSI method. The gist of the method:
as §1

Assay [11] deals with Candida parapsilosis. Put plainly: Antifungal activity against Candida parapsilosis assessed as susceptible isolates after 48 hrs by CLSI method. The method, boiled down:
as §1

Assay [12] has as its system Meyerozyma guilliermondii. Put plainly: Antifungal activity against Candida guilliermondii assessed as susceptible isolates after 48 hrs by CLSI method. The method, boiled down: as §1
The subject of assay [13] is Pichia kudriavzevii. Briefly: Antifungal activity against Candida krusei assessed as susceptible isolates after 48 hrs by CLSI method. The gist of the method: as §1
Assay [14] has as its system Candida tropicalis. Put plainly: Antifungal activity against Candida tropicalis assessed as susceptible isolates after 48 hrs by CLSI method. The gist of the method:
as §1

Assay [15] has as its system Candida tropicalis. Put plainly: Antifungal activity against Candida tropicalis assessed as resistant isolates after 48 hrs by CLSI method. The method, boiled down:
as §1

The test system of assay [16] is Candida albicans. Put plainly: Antifungal activity against Candida albicans assessed as resistant isolates after 48 hrs by CLSI method. The gist of the method:
as §1

Assay [17] has as its system Nakaseomyces glabratus. Briefly: Antifungal activity against Candida glabrata assessed as susceptible dose-dependent isolates after 48 hrs by CLSI method. The method, boiled down: as §1
Assay [18] deals with Nakaseomyces glabratus. Briefly: Antifungal activity against Candida glabrata assessed as resistant isolates after 48 hrs by CLSI method. The gist of the method: as §1
Assay [19] concerns Candida tropicalis. Put plainly: Antifungal activity against Candida tropicalis assessed as susceptible dose-dependent isolates after 48 hrs by CLSI method. The gist of the method: as §1
The test system of assay [20] is Pichia kudriavzevii. Put plainly: Antifungal activity against Candida krusei assessed as resistant isolates after 48 hrs by CLSI method. The method, boiled down:
as §1

The test system of assay [21] is Clavispora lusitaniae. Put plainly: Antifungal activity against Candida lusitaniae assessed as susceptible dose-dependent isolates after 48 hrs by CLSI method. The gist of the method:
as §1

In assay [22] the test system is Candida parapsilosis. Briefly: Antifungal activity against Candida parapsilosis assessed as susceptible dose-dependent isolates after 48 hrs by CLSI method. The method, boiled down: as §1
The subject of assay [23] is Pichia kudriavzevii. Put plainly: Antifungal activity against Candida krusei assessed as susceptible dose-dependent isolates after 48 hrs by CLSI method. The method, boiled down: as §1
In assay [24] the test system is Candida albicans. Briefly: Antifungal activity against Candida albicans assessed as susceptible dose-dependent isolates after 48 hrs by CLSI method. The method, boiled down: as §1
Assay [25] relates to Candida parapsilosis. Briefly: Antifungal activity against Candida parapsilosis assessed as resistant isolates after 48 hrs by CLSI method. The gist of the method:
as §1

The subject of assay [26] is Meyerozyma guilliermondii. Briefly: Antifungal activity against Candida guilliermondii assessed as susceptible dose-dependent isolates after 48 hrs by CLSI method. The method, boiled down: as §1

In brackets after ≈: the same amount, converted by molar mass.

Regarding `CC[C@@H]([C@H](C)O)n1ncn(-c2ccc(N3CCN(c4ccc(OC[C@@H]5CO[C@@](Cn6cncn6)(c6ccc(F)cc6F)C5)cc4)CC3)cc2)c1=O` [POSACONAZOLE], the MIC50 in assay [1] stood at 0.06 µg/mL (≈ 0.0856 µM); in [2] it was 0.03 µg/mL (≈ 0.0428 µM); in [3] it was 0.25 µg/mL (≈ 0.357 µM); in assay [4], 0.015 µg/mL (≈ 0.0214 µM); in assay [5] it was 0.03 µg/mL (≈ 0.0428 µM); in [6] it was 0.12 µg/mL (≈ 0.171 µM). Besides, in assay [7], the MIC50 is 0.5 µg/mL (≈ 0.713 µM). The MIC90 in assay [1] amounted to 0.25 µg/mL (≈ 0.357 µM); in assay [2], 0.06 µg/mL (≈ 0.0856 µM); in [3] it was 0.25 µg/mL (≈ 0.357 µM); in assay [4], 0.03 µg/mL (≈ 0.0428 µM); in assay [5], 0.03 µg/mL (≈ 0.0428 µM); in [6], 0.25 µg/mL (≈ 0.357 µM). In addition, the MIC90 in [7] turned out to be 0.5 µg/mL (≈ 0.713 µM). For the same compound, the MIC in assay [2] amounted to 0.03 µg/mL (≈ 0.0428 µM); in assay [4], 0.015 µg/mL (≈ 0.0214 µM).

For `CC[C@H](C)C[C@H](C)CCCCCCCCC(=O)N[C@H]1C[C@@H](O)[C@@H](NCCN)NC(=O)[C@@H]2[C@@H](O)CCN2C(=O)[C@H]([C@H](O)CCN)NC(=O)[C@H]([C@H](O)[C@@H](O)c2ccc(O)cc2)NC(=O)[C@@H]2C[C@@H](O)CN2C(=O)[C@H]([C@@H](C)O)NC1=O` [CASPOFUNGIN], the MIC50 worked out at 0.25 µg/mL (≈ 0.229 µM) in assay [1]; 1 µg/mL (≈ 0.915 µM) in [2]; 1 µg/mL (≈ 0.915 µM) in [3]; 0.25 µg/mL (≈ 0.229 µM) in [4]; 2 µg/mL (≈ 1.83 µM) in assay [5]; 2 µg/mL (≈ 1.83 µM) in assay [6]. Besides, the MIC50 in assay [7] turned out to be 0.25 µg/mL (≈ 0.229 µM). For the same compound, the MIC90 in assay [1] turned out to be 0.5 µg/mL (≈ 0.457 µM); in assay [2], 2 µg/mL (≈ 1.83 µM); in [3], 1 µg/mL (≈ 0.915 µM); in [4], 0.25 µg/mL (≈ 0.229 µM); in assay [5], 2 µg/mL (≈ 1.83 µM); in assay [6], 2 µg/mL (≈ 1.83 µM). In addition, in assay [7], the MIC90 stood at 0.25 µg/mL (≈ 0.229 µM).

Regarding `C[C@@H]1[C@H](O)[C@@H](C)/C=C/C=C/C=C/C=C/C=C/C=C/C=C/[C@H](O[C@@H]2O[C@H](C)[C@@H](O)[C@H](N)[C@@H]2O)C[C@@H]2O[C@](O)(C[C@@H](O)C[C@@H](O)[C@H](O)CC[C@@H](O)C[C@@H](O)CC(=O)O[C@H]1C)C[C@H](O)[C@H]2C(=O)O` [AMPHOTERICIN B], the MIC in assay [1] amounted to 0.5 µg/mL (≈ 0.541 µM); in assay [4], 1 µg/mL (≈ 1.08 µM). Moreover, the MIC50 in assay [1] is 0.5 µg/mL (≈ 0.541 µM); in assay [3], 2 µg/mL (≈ 2.16 µM); in assay [4], 1 µg/mL (≈ 1.08 µM); in [5], 1 µg/mL (≈ 1.08 µM); in assay [7] it was 2 µg/mL (≈ 2.16 µM). In addition, the MIC90 in [1] is 1 µg/mL (≈ 1.08 µM); in [3], 2 µg/mL (≈ 2.16 µM); in assay [4], 1 µg/mL (≈ 1.08 µM); in [5], 1 µg/mL (≈ 1.08 µM); in assay [7] it was 2 µg/mL (≈ 2.16 µM). Besides, the Activity came to 47% in assay [8]; 100% in assay [9]; 100% in assay [10]; 98% in [11]; 97% in assay [12]; 5% in assay [13]. The Activity in [14] stood at 98%.

Regarding `CCC(C)n1ncn(-c2ccc(N3CCN(c4ccc(OCC5COC(Cn6cncn6)(c6ccc(Cl)cc6Cl)O5)cc4)CC3)cc2)c1=O` (configuration not stated) [ITRACONAZOLE], the Activity in assay [15] came out at 0%; in assay [16], 0%; in [17], 37%; in [8], 0%; in assay [9] it was 98%; in assay [18] it was 63%. For the same compound, the Activity in assay [10] is 100%; in assay [19], 35%; in [11], 78%; in assay [20], 10%; in assay [12] it was 6%; in [21] it was 0%. For the same compound, the Activity in assay [22] is 22%; in assay [23], 90%; in assay [13] it was 0%; in [24] it was 2%; in assay [25] it was 0%; in assay [14], 65%. Further, the Activity in assay [26] is 88%. Besides, the MIC50 in [1] was determined as 0.12 µg/mL (≈ 0.17 µM); in assay [2], 0.06 µg/mL (≈ 0.085 µM); in assay [3], 0.5 µg/mL (≈ 0.709 µM); in assay [4], 0.03 µg/mL (≈ 0.0425 µM); in [5], 0.06 µg/mL (≈ 0.085 µM); in assay [6], 0.5 µg/mL (≈ 0.709 µM). The compound also gave an MIC50 in [7] of 1 µg/mL (≈ 1.42 µM). The MIC90 in [1] stood at 0.25 µg/mL (≈ 0.354 µM); in [2], 0.25 µg/mL (≈ 0.354 µM); in assay [3], 0.5 µg/mL (≈ 0.709 µM); in [4] it was 0.03 µg/mL (≈ 0.0425 µM); in assay [5], 0.06 µg/mL (≈ 0.085 µM); in assay [6] it was 0.5 µg/mL (≈ 0.709 µM). This compound also returned an MIC90 in assay [7] of 1 µg/mL (≈ 1.42 µM).
